Assay results published in ChEMBL document CHEMBL1150866, “Chemical constituents from Lippia sidoides and cytotoxic activity” (J Nat Prod, 2001).
Converted amounts (≈) assume the structure as drawn.

tested on: SW1573; test: Cytotoxicity against human SW1573 cells after 3 days by MTT assay; format: functional, cell-based; details: SW1573, 72 h
Summary of the method: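 Adherent cells were grown in RPMI1640 with 10% FBS, plated at 0.2×10^5 cells/100 μL, and left 24 h to attach. Drug in fresh medium was applied at 0.39–25 μg/mL for 3 days. Viability was by MTT in serum-free medium for 3 h at 37 °C, with DMSO solubilization and absorbance at 550 nm.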

Structure (SMILES) | IC50 [µg/mL]
COc1cc2c(c3ccccc13)OC(C)(C)C=C2 [LAPACHENOL] | > 10
COc1cc([C@H]2c3cc(O)c(OC)cc3C[C@@H](CO)[C@@H]2CO)ccc1O [ISOLARICIRESINOL] | > 10
CC(C)=CC1Oc2c(c3c(c4ccccc24)OC(C)(C)C=C3)C2=C1C(=O)c1ccccc1C2=O (stereo unspecified) [TECOMAQUINONE] | > 10
O=C1c2c(O)cc(O)cc2OC(c2ccc(O)c(O)c2)C1O (stereo unspecified) [TAXIFOLIN] | > 10
Cc1ccc2c(c1)C(=O)c1ccccc1C2=O [TECTOQUINONE] | > 10
O=c1cc(-c2ccc(O)c(O)c2)oc2cc(O[C@@H]3O[C@H](CO)[C@@H](O)[C@H](O)[C@H]3O)cc(O)c12 [GALUTEOLIN] | > 10
CC(=O)Oc1c(-c2c3c(c4ccccc4c2OC(C)=O)OC(C)(C)C=C3)c2c(c3ccccc13)OC(C)(C)C=C2 | > 10
O=c1cc(-c2ccc(O)c(O)c2)oc2cc(O)cc(O)c12 [LUTEOLIN] | > 10
O=c1c(O)c(-c2ccc(O)c(O)c2)oc2cc(O)cc(O)c12 [QUERCETIN] | > 10

tested on: HL-60; test: Cytotoxicity against human HL60 cells after 3 days by MTT assay; format: functional, cell-based; details: HL-60, 72 h
Summary of the method: (§1)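 Suspension cells were kept in RPMI1640 with 10% FBS and seeded at 0.5×10^6 cells/100 μL without preincubation. Fresh medium holding 0.39–25 μg/mL drug was added, and cells were exposed for 3 days. MTT in serum-free medium was then given for 3 h at 37 °C, the formazan dissolved in DMSO, and absorbance read at 550 nm.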

Structure (SMILES) | IC50 [µg/mL]
COc1cc2c(c3ccccc13)OC(C)(C)C=C2 [LAPACHENOL] | > 10
COc1cc([C@H]2c3cc(O)c(OC)cc3C[C@@H](CO)[C@@H]2CO)ccc1O [ISOLARICIRESINOL] | > 10
CC(C)=CC1Oc2c(c3c(c4ccccc24)OC(C)(C)C=C3)C2=C1C(=O)c1ccccc1C2=O (stereo unspecified) [TECOMAQUINONE] | > 10
CC1(C)C=Cc2c(-c3c4c(c5ccccc5c3O)OC(C)(C)C=C4)c(O)c3ccccc3c2O1 [tectol] | 1.79 (≈ 3.97 µM)
O=C1c2c(O)cc(O)cc2OC(c2ccc(O)c(O)c2)C1O (stereo unspecified) [TAXIFOLIN] | > 10
Cc1ccc2c(c1)C(=O)c1ccccc1C2=O [TECTOQUINONE] | > 10
O=c1cc(-c2ccc(O)c(O)c2)oc2cc(O[C@@H]3O[C@H](CO)[C@@H](O)[C@H](O)[C@H]3O)cc(O)c12 [GALUTEOLIN] | > 10
CC1=C[C@H]2C3=C(C(=O)c4ccccc4C3=O)[C@]3(O)c4ccccc4C(=O)[C@@]2(/C=C/C(C)(C)O)[C@H]3C1 [LIPPSIDOQUINONE] | 2.38 (≈ 5.1 µM)
CC(=O)Oc1c(-c2c3c(c4ccccc4c2OC(C)=O)OC(C)(C)C=C3)c2c(c3ccccc13)OC(C)(C)C=C2 | > 10
O=c1cc(-c2ccc(O)c(O)c2)oc2cc(O)cc(O)c12 [LUTEOLIN] | > 10
O=c1c(O)c(-c2ccc(O)c(O)c2)oc2cc(O)cc(O)c12 [QUERCETIN] | > 10

tested on: CCRF-CEM; test: Cytotoxicity against human CEM cells after 3 days by MTT assay; format: functional, cell-based; details: 72 h; summary of the method: as §1

Structure (SMILES) | IC50 [µg/mL]
COc1cc2c(c3ccccc13)OC(C)(C)C=C2 [LAPACHENOL] | > 10
COc1cc([C@H]2c3cc(O)c(OC)cc3C[C@@H](CO)[C@@H]2CO)ccc1O [ISOLARICIRESINOL] | > 10
CC(C)=CC1Oc2c(c3c(c4ccccc24)OC(C)(C)C=C3)C2=C1C(=O)c1ccccc1C2=O (stereo unspecified) [TECOMAQUINONE] | > 10
CC1(C)C=Cc2c(-c3c4c(c5ccccc5c3O)OC(C)(C)C=C4)c(O)c3ccccc3c2O1 [tectol] | 0.78 (≈ 1.73 µM)
O=C1c2c(O)cc(O)cc2OC(c2ccc(O)c(O)c2)C1O (stereo unspecified) [TAXIFOLIN] | > 10
Cc1ccc2c(c1)C(=O)c1ccccc1C2=O [TECTOQUINONE] | > 10
O=c1cc(-c2ccc(O)c(O)c2)oc2cc(O[C@@H]3O[C@H](CO)[C@@H](O)[C@H](O)[C@H]3O)cc(O)c12 [GALUTEOLIN] | > 10
CC1=C[C@H]2C3=C(C(=O)c4ccccc4C3=O)[C@]3(O)c4ccccc4C(=O)[C@@]2(/C=C/C(C)(C)O)[C@H]3C1 [LIPPSIDOQUINONE] | 2.58 (≈ 5.53 µM)
CC(=O)Oc1c(-c2c3c(c4ccccc4c2OC(C)=O)OC(C)(C)C=C3)c2c(c3ccccc13)OC(C)(C)C=C2 | > 10
O=c1cc(-c2ccc(O)c(O)c2)oc2cc(O)cc(O)c12 [LUTEOLIN] | > 10
O=c1c(O)c(-c2ccc(O)c(O)c2)oc2cc(O)cc(O)c12 [QUERCETIN] | > 10
